In publication PMC4816258 (Clinical and Translational Gastroenterology, 2015):
“Also recorded” adds a separate entry of the source. Where no end group is shown, it is not given here.

What was measured:
[1] = tested on: human dysplastic colorectal polyps; conditions: FITC-labeled, confocal endomicroscopy; cited from earlier work
SW480 cells = assay: confocal fluorescence microscopy of peptide binding, SW480; format: cell-based, human; conditions: 5 μM peptide, 3 min at RT; SW480 medium EGFR expression
Summary of the method: (§1)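 HT29 cells kept in McCoy's medium; SW480 and SW620 cells in DMEM. All with 10% FBS and 1% penicillin–streptomycin at 37 °C, 5% CO2. ~10^3 cells grown on coverslips to ~80% confluence, washed in PBS and incubated with 5 μM Cy5.5-labeled test or control peptide for 3 min at RT. Cells washed, fixed in 4% PFA for 5 min and mounted with DAPI; confocal imaging with 63× oil objective. Intensities quantified from five cells in two independent images.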

SW620 cells = assay: confocal fluorescence microscopy of peptide binding, SW620; format: cell-based, human; conditions: 5 μM peptide, 3 min at RT; SW620 low EGFR expression
Summary of the method: as §1

[2] = tested on: EGFR in HT29 cells (siCL vs siEGFR); assay: siRNA knockdown of EGFR, confocal microscopy of peptide binding; format: cell-based, human; conditions: for intensity siCL vs siEGFR (in words): HT29, confocal; for binding/intensity in HT29 knockdown cells (siEGFR) / binding to control HT29 cells (siCL): confocal; for binding/intensity in HT29 knockdown cells (siEGFR): EGFR-targeting siRNA; for binding to control HT29 cells (siCL): nontargeting siRNA
Summary of the method: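 HT29 cells, with penicillin–streptomycin omitted, transfected using DharmaFECT with EGFR-targeting or nontargeting pool siRNA. Cells incubated with Cy5.5-labeled test and control peptides, then fixed in 4% PFA or methanol. Stained with mouse anti-EGFR (1:1000) overnight at 4 °C, then AF488 goat anti-mouse (1:500) 1 h at RT. Mounted with DAPI; confocal imaging with 63× oil objective.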

[3] = fluorescence spectra of Cy5.5-labeled peptides; format: physicochemical; conditions: 10 μM in PBS, λex=671 nm
[4] = tested on: spontaneous colonic adenomas in CPC;Apc mice; assay: in vivo near-infrared fluorescence endoscopy of colon in CPC; parameters: species or system mouse; conditions: for T/B ratio (log2), flat lesions / T/B ratio (log2), polyps: mean±s.d., n=15; for target-to-background ratio, flat lesions / target-to-background ratio, polyps: 1.5 ml, 5 min incubation; for target-to-background ratio, flat lesions: flat lesions n=15, 5 mice; for target-to-background ratio, polyps: polyps n=15, 5 mice
Summary of the method: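 CPC;Apc mice (Cdx2-Cre, floxed Apc allele), n=5, aged 7–10 months, under 2–4% isoflurane in oxygen by nose cone. Colon rinsed with water under white light. Cy5.5-labeled peptides (100 μM) delivered topically through the endoscope channel and left 5 min, then unbound peptide rinsed off. Imaging with small-animal NIR fluorescence endoscope; lesions excised for H&E. T/B ratios log-transformed; fold-change taken as anti-log of difference.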

HT29 cells [5] = assay: confocal fluorescence microscopy of peptide binding, HT29; format: cell-based, human; conditions: 5 μM peptide, 3 min at RT; HT29 high EGFR expression
Summary of the method: as §1

human colonic dysplasia = assay: binding of peptide and antibody to human colonic specimens, confocal microscopy
Summary of the method: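 Human colonic biopsies from routine colonoscopy, frozen in OCT, cut at 10 μm. Sections incubated with 5 μM Cy5.5-labeled peptide in PBS for 10 min at RT, then rabbit anti-EGFR (1:1000) overnight at 4 °C and AF488 goat anti-rabbit (1:500) 1 h at RT. Sections fixed in 4% PFA and mounted with DAPI; confocal imaging at 20×. Mean intensity taken from three 30×30 μm² boxes within surface epithelium per specimen. Histology reviewed by GI pathologist.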

[6] = tested on: EGFR phosphorylation, Akt and Erk1/2 phosphorylation in HT29 cells; assay: effect of peptide on cell signaling, western blot; format: cell-based, human; conditions: 5 and 100 μM, 10, 20 and 120 min
Summary of the method: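 HT29 cells held in serum-free medium for 16 h, then exposed to Cy5.5-labeled peptide at 5 or 100 μM for 10, 20 or 120 min. EGF at 100 ng/ml for the same times served as reference. Cells lysed in RIPA with protease inhibitors, followed by SDS gel electrophoresis, PVDF transfer and chemiluminescent immunoblotting. Probes: EGFR, phospho-EGFR, AKT, phospho-AKT (S473), ERK1/2, phospho-ERK1/2 and tubulin.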

[7] = tested on: dysplastic crypts in polyps; assay: binding to dysplastic crypts in mouse polyp specimens, immunofluorescence; conditions: optimal cutting temperature-embedded mouse specimens
Summary of the method: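 Mouse polypoid dysplasia frozen in OCT and cut at 10 μm. Sections stained with goat anti-mouse anti-EGFR (1:1000) plus AF488-labeled secondary antibody, washed in PBS, fixed in 4% PFA for 10 min and mounted with DAPI. Confocal microscopy used; adjacent sections stained with H&E.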

HT29 cells [8] = assay: apparent association time constant, flow cytometry; format: binding, human; conditions: from k, 5 μM QRH*-Cy5.5, 4 °C
Summary of the method: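 HT29 cells detached with PBS-based dissociation buffer; ~10^5 cells incubated with 5 μM Cy5.5-labeled test peptide at 4 °C for intervals from 0 to 20 min. Cells washed in cold PBS, fixed in 4% PFA and analysed by flow cytometry. Median fluorescence taken as a ratio to cells without peptide at each time point. Rate constant k fitted to y(t)=Imax[1−exp(−kt)]. Six independent experiments.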

[9] = molecular target: Epidermal growth factor receptor (EGFR) (human (endogenous in HT29, SW480, SW620), UniProt P00533 25-1210); assay: immunostaining of cells or tissue
[10] = NIR endoscopy, topical 100 μM, 5 min
[11] = anti-log of difference in log-transformed data

## VRPMPLQ
[1]
  detection of dysplastic colorectal polyps: used to detect human dysplastic colorectal polyps in vivo with confocal endomicroscopy

## PEHKRRQ [PEH*-Cy5.5]
SW480 cells
  binding to cell surface (SW480): Minimal binding
SW620 cells
  binding to cell surface (SW620): Minimal binding
[2]
  intensity siCL vs siEGFR (in words): nonsignificant decrease
  binding/intensity in HT29 knockdown cells (siEGFR): minimal binding
  binding to control HT29 cells (siCL): minimal binding
[3]
  peak emission: 710 nm
[4]; [10]
  fluorescence signal from flat lesions: Minimal signal
  fluorescence signal from polyp: Minimal signal
[4]; topical 100 μM
  T/B ratio (log2), flat lesions: 0.36±0.47 log2
  T/B ratio (log2), polyps: 0.62±0.77 log2
HT29 cells [5]
  binding to cell surface (HT29): Minimal binding

## QRHKPRE
Human colonic dysplasia; 5 μM, 10 min at RT, dysplasia n=29, normal n=15
  mean fluorescence intensity, dysplasia compared with normal: 19.4 fold
[4]; topical 100 μM
  target-to-background ratio, flat lesions: 2.7±0.7
  target-to-background ratio, polyps: 4.0±1.7
[6]
  EGFR phosphorylation / downstream signaling: No downstream signaling was observed; also recorded: lack of cytoplasmic signaling

## QRHKPRE [QRH*-Cy5.5]
Human colonic dysplasia; dysplasia vs normal, n=29 and 15
  area under ROC curve (AUC): 0.94
[2]
  intensity siCL vs siEGFR (in words): significantly higher intensities for siCL-transfected HT29 cells
  binding/intensity in HT29 knockdown cells (siEGFR): Reduced fluorescence intensity
  binding to control HT29 cells (siCL): bind strongly to the surface; also recorded: strong binding
[3]
  peak emission: 710 nm
[7]
  binding to dysplastic crypts in polyps: increased fluorescence intensity
[4]; [10]
  fluorescence signal from flat lesions: Several flat lesions are seen on fluorescence; also recorded: presence of flat lesions
  fluorescence signal from polyp: increased intensity from the polyp in a heterogeneous pattern
  signal from normal colonic mucosa: minimal background
[4]; [11]
  mean fold difference of T/B ratio QRH*-Cy5.5 vs PEH*-Cy5.5, flat lesions: 2.05
  mean fold difference of T/B ratio QRH*-Cy5.5 vs PEH*-Cy5.5, polyps: 2.43
[4]; topical 100 μM
  T/B ratio (log2), flat lesions: 1.39±0.34 log2
  T/B ratio (log2), polyps: 1.90±0.60 log2
  target-to-background ratio, flat lesions: 2.7±0.7
  target-to-background ratio, polyps: 4.0±1.7
[4]; topical 100 μM, 5 min
  difference in results between QRH*-Cy5.5 and PEH*-Cy5.5 (target-to-background): significant
HT29 cells [8]
  time scale for binding: 2.46 min
[6]
  EGFR phosphorylation / downstream signaling: no evidence of either EGFR phosphorylation or downstream phosphorylation of Akt and Erk1/2

B1: QRH*-Cy5.5 (peptide)
peptide: QRHKPREGGGSK(Cy5.5)-NH2
[9]
  fold change of fluorescence intensity, siCL- vs. siEGFR-transfected cells: 3.2 fold
